Data set [1] deals with Staphylococcus aureus. Kind of data set: Antibacterial activity against methicillin-resistant Staphylococcus aureus strains 15 1 to 4 assessed as reduction in bacterial growth incubated for 18 to 20 hrs by CLSI based microdilution method. It counts as functional. As to conditions: time 18-20 hrs. A digest of the protocol: (§1)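 Broth microdilution per CLSI. Compounds dissolved in DMSO (levofloxacin and meropenem in water) as 64 μg/mL stock, then serial twofold dilutions in broth giving 64 to 0.008 μg/mL. […] Clinical isolates tested as several strains per group; racemic GP-1 served as positive control; values given as MIC ranges.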
For orientation: Broth dilution looks for growth in wells or tubes with falling amounts of substance.

Data set [2] has as its system Staphylococcus aureus. The experiment in a line: Antibacterial activity against methicillin-sensitive Staphylococcus aureus strains 15 1 to 4 assessed as reduction in bacterial growth incubated for 18 to 20 hrs by CLSI based microdilution method. It counts as functional. The following applies: time 18-20 hrs. In short, it runs like this: as §1
In data set [3] the test system is Staphylococcus epidermidis. Kind of data set: Antibacterial activity against methicillin-resistant Staphylococcus epidermidis strains 15 1 to 4 assessed as reduction in bacterial growth incubated for 18 to 20 hrs by CLSI based microdilution method. It counts as functional. As to conditions: time 18-20 hrs. In short, it runs like this: as §1
The subject of data set [4] is Staphylococcus epidermidis. Kind of data set: Antibacterial activity against methicillin-sensitive Staphylococcus epidermidis strains 15 1 to 4 assessed as reduction in bacterial growth incubated for 18 to 20 hrs by CLSI based microdilution method. It counts as functional. As to conditions: time 18-20 hrs. In short, it runs like this:
as §1

Data set [5] concerns Escherichia coli. The experiment in a line: Antibacterial activity against Escherichia coli ATCC 35218 strains 15 1 to 3 assessed as reduction in bacterial growth incubated for 18 to 20 hrs by CLSI based microdilution method. As to conditions: time 18-20 hrs. It counts as functional. In short, it runs like this:
(§2)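 CLSI broth microdilution. Compounds in DMSO (levofloxacin and meropenem in water), serial twofold dilutions in broth, 64 to 0.008 μg/mL. […] Results reported as MIC ranges across strains.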

Data set [6] relates to Pseudomonas aeruginosa. The experiment in a line: Antibacterial activity against multidrug resistant Pseudomonas aeruginosa strains 15 1 to 3 assessed as reduction in bacterial growth incubated for 18 to 20 hrs by CLSI based microdilution method. It counts as functional. The following applies: time 18-20 hrs. In short, it runs like this: as §1
The test system of data set [7] is Escherichia coli. Kind of data set: Antibacterial activity against ESBL-producing multidrug resistant Escherichia coli assessed as reduction in bacterial growth incubated for 18 to 20 hrs by CLSI based microdilution method. It counts as functional. The following applies: time 18-20 hrs. A digest of the protocol: as §1
Data set [8] deals with Escherichia coli. The experiment in a line: Antibacterial activity against multidrug resistant wild type Escherichia coli ATCC BAA-2340 assessed as reduction in bacterial growth incubated for 18 to 20 hrs by CLSI based microdilution method. It counts as functional. The following applies: time 18-20 hrs. In short, it runs like this:
as §1

Data set [9] relates to Escherichia coli. Kind of data set: Antibacterial activity against multidrug resistant wild type Escherichia coli NCTC 13353 assessed as reduction in bacterial growth incubated for 18 to 20 hrs by CLSI based microdilution method. As to conditions: time 18-20 hrs. It counts as functional. A digest of the protocol:
as §1

Data set [10] deals with Klebsiella pneumoniae. The experiment in a line: Antibacterial activity against KPC2-producing multidrug resistant Klebsiella pneumoniae assessed as reduction in bacterial growth incubated for 18 to 20 hrs by CLSI based microdilution method. It counts as functional. As to conditions: time 18-20 hrs. A digest of the protocol: as §1
Data set [11] has as its system Klebsiella pneumoniae. The experiment in a line: Antibacterial activity agains wild type Klebsiella pneumoniae ATCC BAA-1705 assessed as reduction in bacterial growth incubated for 18 to 20 hrs by CLSI based microdilution method. It counts as functional. As to conditions: time 18-20 hrs. In short, it runs like this:
as §2

The test system of data set [12] is Klebsiella pneumoniae. The experiment in a line: Antibacterial activity agains wild type Klebsiella pneumoniae ATCC BAA-2470 assessed as reduction in bacterial growth incubated for 18 to 20 hrs by CLSI based microdilution method. It counts as functional. As to conditions: time 18-20 hrs. A digest of the protocol: as §1
The test system of data set [13] is Acinetobacter baumannii. The experiment in a line: Antibacterial activity agains OXA23-producing multidrug resistant Acinetobacter baumannii assessed as reduction in bacterial growth incubated for 18 to 20 hrs by CLSI based microdilution method. It counts as functional. The following applies: time 18-20 hrs. In short, it runs like this:
as §1

The subject of data set [14] is Acinetobacter baumannii. The experiment in a line: Antibacterial activity against wild type Acinetobacter baumannii NCTC 13304 assessed as reduction in bacterial growth incubated for 18 to 20 hrs by CLSI based microdilution method. It counts as functional. As to conditions: time 18-20 hrs. In short, it runs like this: as §1
The test system of data set [15] is Pseudomonas aeruginosa. Kind of data set: Antibacterial activity against IMP4-producing multidrug resistant Pseudomonas aeruginosa assessed as reduction in bacterial growth incubated for 18 to 20 hrs by CLSI based microdilution method. It counts as functional. The following applies: time 18-20 hrs. In short, it runs like this:
as §1

Data set [16] concerns Pseudomonas aeruginosa. The experiment in a line: Antibacterial activity against wild type Pseudomonas aeruginosa ATCC 27853 assessed as reduction in bacterial growth incubated for 18 to 20 hrs by CLSI based microdilution method. It counts as functional. The following applies: time 18-20 hrs. In short, it runs like this: as §2
Data set [17] has as its system Escherichia coli. Kind of data set: Antibacterial activity against ESBL-producing Escherichia coli ATCC 35218 strains 15 1 to 3 assessed as reduction in bacterial growth incubated for 18 to 20 hrs by CLSI based microdilution method. It counts as functional. As to conditions: time 18-20 hrs. In short, it runs like this:
as §2

Data set [18] in a line: Metabolic stability in rat liver microsome assessed as elimination half life at 0.1 uM in presence of NADPH incubated upto 60 mins by LC-MS/MS analysis. It counts as ADME. As to conditions: liver microsomes, read-out: beta t1/2. In short, it runs like this:
(§3)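 Compound at 0.1 μM final, in 0.01% DMSO with 0.005% BSA. Incubated with rat or human liver microsomes at 0.33 mg/mL in 0.1 M Tris-HCl, pH 7.4, with 5 mM MgCl₂ and 1 mM NADPH, at 37 °C. Samples at 0, 7, 17, 30 and 60 min quenched with cold methanol and analysed by LC-MS/MS. Half-life, Cl_int and MF% derived as previously described.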
In general terms: Liver microsomes are a subcellular fraction often used to study metabolism.

A short description of data set [19]: Metabolic stability in human liver microsome assessed as elimination half life at 0.1 uM in presence of NADPH incubated upto 60 mins by LC-MS/MS analysis. It counts as ADME. The following applies: liver microsomes, read-out: beta t1/2. A digest of the protocol: as §3
A short description of data set [20]: Metabolic stability in rat liver microsome assessed as intrinsic clearance at 0.1 uM in presence of NADPH incubated upto 60 mins by LC-MS/MS analysis. It counts as ADME. As to conditions: microsomes, 1 h. A digest of the protocol: as §3
Data set [21] can be described thus: Metabolic stability in human liver microsome assessed as intrinsic clearance at 0.1 uM in presence of NADPH incubated upto 60 mins by LC-MS/MS analysis. It counts as ADME. As to conditions: microsomes, 1 h. A digest of the protocol: as §3
A short description of data set [22]: Metabolic stability in rat liver microsome assessed as metabolic bioavailability at 0.1 uM in presence of NADPH incubated upto 60 mins by LC-MS/MS analysis. It counts as ADME. As to conditions: liver microsomes. In short, it runs like this: as §3
A short description of data set [23]: Metabolic stability in human liver microsome assessed as metabolic bioavailability at 0.1 uM in presence of NADPH incubated upto 60 mins by LC-MS/MS analysis. It counts as ADME. As to conditions: liver microsomes. In short, it runs like this:
as §3

Converted amounts (≈) assume the structure as drawn. A value given as a limit tells only on which side of the number the result lay.

Usually MIC stands for the lowest concentration that inhibits growth of the organism.

For the molecule `C[C@H]1COc2c(N3CCN(C)CC3)c(F)cc3c(=O)c(C(=O)O)cn1c23.C[C@H]1COc2c(N3CCN(C)CC3)c(F)cc3c(=O)c(C(=O)O)cn1c23.O` [LEVOFLOXACIN], the MIC in the data set on Staphylococcus aureus [1] is 16 µg/mL; in the data set with Staphylococcus aureus [2] it was 0.25 µg/mL; in data set [3] it was over 4 µg/mL; in data set [4], 0.125 µg/mL; with Escherichia coli [5], at most 0.03 µg/mL; in the data set with Pseudomonas aeruginosa [6], 0.5 µg/mL. Besides, the MIC in the data set on Escherichia coli [7] was 8 µg/mL; in the data set with Escherichia coli [8], 4 µg/mL; in the data set with Escherichia coli [9], 32 µg/mL; in the data set with Klebsiella pneumoniae [10] it was at least 32 µg/mL; in the data set with Klebsiella pneumoniae [11], 64 µg/mL; with Klebsiella pneumoniae [12] it was 16 µg/mL. The MIC in the data set with Acinetobacter baumannii [13] was determined as 4 µg/mL; with Acinetobacter baumannii [14], 4 µg/mL; in the data set on Pseudomonas aeruginosa [15], 4 µg/mL; in the data set on Pseudomonas aeruginosa [16], 2 µg/mL.

In the case of `CNc1cc(F)cc2c1[nH]c1nc(Oc3cnc(C)nc3)nc(N3CC(=CCN)C3)c12`, the MIC in the data set on Staphylococcus aureus [1] was 0.5 µg/mL (≈ 1.19 µM); in the data set with Staphylococcus aureus [2], 0.5 µg/mL (≈ 1.19 µM); in data set [3], 0.25 µg/mL (≈ 0.595 µM); in [4], 0.25 µg/mL (≈ 0.595 µM); in the data set with Escherichia coli [17], 8 µg/mL (≈ 19 µM); with Escherichia coli [5], 0.5 µg/mL (≈ 1.19 µM). Also, the MIC with Pseudomonas aeruginosa [6] is at least 16 µg/mL.

As to `CCC(CO)=C1CN(c2nc(Oc3cnc(C)nc3)nc3[nH]c4c(NC)cc(F)cc4c23)C1`, the minimum inhibitory concentration (MIC) is under 0.008 µg/mL in the data set with Staphylococcus aureus [2]; under 0.008 µg/mL in data set [4]; 0.25 µg/mL (≈ 0.556 µM) with Escherichia coli [17]; 0.25 µg/mL (≈ 0.556 µM) with Escherichia coli [5]; at least 64 µg/mL in the data set with Pseudomonas aeruginosa [6]. Further, the half-life at 0.1 µM amounted to 0.76 h in data set [18] and 1.27 h in data set [19]. Also, the CLH in [20] came to 256.1 mL/min/g; in [21], 51.4 mL/min/g. Moreover, the Fh at 1 h, 0.1 µM in data set [22] amounted to 14.8%; in data set [23] it was 27.6%.

As to `CCC(CN)=C1CN(c2nc(C#N)nc3[nH]c4c(NC)cc(F)cc4c23)C1`, the MIC in the data set with Staphylococcus aureus [1] was found to be 2 µg/mL (≈ 5.47 µM); with Staphylococcus aureus [2], 2 µg/mL (≈ 5.47 µM); in data set [3] it was 0.5 µg/mL (≈ 1.37 µM); in data set [4] it was 0.25 µg/mL (≈ 0.684 µM); in the data set with Escherichia coli [17] it was 0.5 µg/mL (≈ 1.37 µM); in the data set with Escherichia coli [5], 0.25 µg/mL (≈ 0.684 µM). Besides, in the data set with Pseudomonas aeruginosa [6], the MIC came out at 16 µg/mL (≈ 43.8 µM).

For `CNc1cc(F)cc2c1[nH]c1nc(Oc3cnc(C)nc3)nc(N3CCC(=CCN)CC3)c12`, the MIC was 0.5 µg/mL (≈ 1.11 µM) in the data set on Staphylococcus aureus [1]; 1 µg/mL (≈ 2.23 µM) in the data set on Staphylococcus aureus [2]; 0.25 µg/mL (≈ 0.557 µM) in data set [3]; 0.25 µg/mL (≈ 0.557 µM) in data set [4]; 8 µg/mL (≈ 17.8 µM) with Escherichia coli [17]; over 2 µg/mL in the data set with Escherichia coli [5]. The MIC in the data set on Pseudomonas aeruginosa [6] is at least 16 µg/mL.

As for `CCC(CN)=C1CN(c2nc(Oc3ccc4c(c3)C(=O)NC4)nc3[nH]c4c(NC)cc(F)cc4c23)C1`, the minimum inhibitory concentration (MIC) was 0.5 µg/mL (≈ 1.03 µM) in the data set on Staphylococcus aureus [1]; 0.5 µg/mL (≈ 1.03 µM) in the data set on Staphylococcus aureus [2]; 0.06 µg/mL (≈ 0.123 µM) in data set [3]; 0.06 µg/mL (≈ 0.123 µM) in [4]; 8 µg/mL (≈ 16.4 µM) with Escherichia coli [17]; over 8 µg/mL with Escherichia coli [5]. For the same molecule, the MIC with Pseudomonas aeruginosa [6] came to 16 µg/mL (≈ 32.8 µM).

Source of the values: ChEMBL document CHEMBL5096186, “Design, Synthesis, and Biological Evaluation of Novel Pyrimido[4,5-b]indole Derivatives Against Gram-Negative Multidrug-Resistant Pathogens” (J Med Chem, 2021).
